# A selection: hits, their analogues and other compounds. The true share with any hit is near 5.1%.
# STAT3 blocker: inhibitors of IL-6 induced STAT3 signaling; U3A cells, IL-6 STAT3-luciferase reporter, luminescence; host cell line lacks STAT1; inhibition, % at 5.5 µM; 0.89% of 190,000 active; AID 862;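 active = inhibition above the mean inhibition across all screened compounds plus 3 SD, cut at about 44% in these data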;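 also: 0% = DMSO only wells and 100% = 100 µM nifuroxazide control wells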
# STAT1 activator: increases IFN-gamma driven STAT1 reporter signal | NIH 3T3 STAT1-luciferase reporter, luminescence; 100% = IFN-gamma alone, no compound | activation (% of control), % at 5.5 µM | 2.6% of 200,000 active | AID 932;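 active = activation above the screen-wide mean activation plus 3 SD, cut at about 130% in these data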;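 also: raw ratio to IFN-gamma control signal so 100% means no change and 0% no light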
# STAT1 blocker: STAT1 signaling inhibition. NIH 3T3 STAT1-luciferase reporter, IFN-gamma, luminescence. inhibition, % at 5.5 µM. 0.35% of 200,000 active;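 active = inhibition above a set limit, the mean inhibition across all tested compounds plus 3 SD, cut at about 34% in these data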;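 also: 0% = IFN-gamma with DMSO and 100% = IFN-gamma with 300 µM nifuroxazide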
# STAT3 act: increases IL-6 driven STAT3 reporter signal | U3A cells, IL-6 STAT3-luciferase reporter, luminescence; 100% = signal with IL-6 EC80 alone | activation (% of control), % at 5.6 µM | 0.91% of 190,000 active | AID 871;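 active = activation above the screen-wide mean of compound activation plus 3 SD, cut at about 130% in these data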;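 also: 0% = background luminescence of wells with medium and substrate only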
#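 Material: STAT3-luciferase reporter U3A cells. Controls: IL-6-treated wells, 100% activation. Read-out: % activation versus median of IL-6-stimulated wells. Probe or stimulus: IL-6 stimulus at 33 ng/mL final. Timing: compound 1 h, then IL-6 6 h at 37 °C. Signal: reporter luminescence signal.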
# APP 5'UTR act: activates APP 5'UTR luciferase reporter | 1% of 190,000 active | SH-SY5Y APP 5'UTR luciferase reporter, luminescence; zero percent = DMSO vehicle wells | activation, % at 2 µM;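 active = activation above a set limit, based on mean plus 3 SD of controls, cut at about 140% in these data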
# NF-kB expr up: compounds increasing NF-kB expression in human neuronal cells; NF-kB reporter expression; hits give high values; fold change at 12.5 µM; 1.6% of 190,000 active; in the data active = fold change above about 3.3
# STAT1 activ conf: confirmation of STAT1 signaling activators; shares compounds with STAT1 activator; NIH 3T3 STAT1-luciferase reporter, IFN-gamma potentiation, luminescence; 100% = IFN-gamma EC80 alone, no compound; activation (% of control), % at 5.7 µM; 97% of 1,200 active; AID 1262;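 active = activation above a set limit carried over from the earlier primary STAT1 screen, cut at about 140% in these data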;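 also: simple ratio to median IFN-gamma plus DMSO wells so 0% means no light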
# NFkB act STAT1ct: activates NF-kappaB, counter-screen to STAT1 activators | shares compounds with STAT1 activator | HEK293T NF-kB luciferase reporter, TNF-alpha stimulated, luminescence; 100% = TNF-alpha with vehicle only | activation (% of control), % at 5.7 µM | 43% of 1,200 active;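 active = activation above the mean of solvent-only control wells plus 3 SD, set per campaign, cut at about 130% in these data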;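 also: TNF-alpha given at a submaximal dose yielding about 80% of full reporter signal; values are well signal over median control so 100% means no change and 0% no light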
# STAT3 act 2: counter-screen for STAT1 activators: human STAT3 activation; 46% of 1,200 active; activation (% of control), % at 5.7 µM; AID 1316; shares compounds with STAT1 activator; U3A cells STAT3-luciferase reporter, IL-6, luminescence; cells lack STAT1; 100 = IL-6 alone, no compound effect;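 active = activation above the solvent-only control well mean plus 3 SD, set per plate batch, cut at about 110% in these data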;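 also: 0% = no luminescence and 100% = median IL-6 plus DMSO wells; higher means more STAT3 reporter activation so hits are non-selective activators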
# The depositor's hits bear a star; . = no result shown.
SMILES,STAT3 blocker,STAT1 activator,STAT1 blocker,STAT3 act,APP 5'UTR act,NF-kB expr up,STAT1 activ conf,NFkB act STAT1ct,STAT3 act 2
COc1ccc(-c2nc(-c3ccc(Br)cc3)no2)c(OC)c1,-5,155*,-59,105,94,6*,233*,132,112*
Cc1cc(C)n(Cc2ccc(Cl)c(Cl)c2)c(=O)c1S(=O)(=O)c1ccccc1,2,100,0,100,-2,1.1,.,.,.
CCc1nnc(NC(=O)c2sc3nc4c(cc3c2N)CCCCC4)s1,-6,155*,-61,106,70,3.4*,187*,135*,117*
Cc1ccc(Cc2cnc(NC(=O)c3cccs3)s2)cc1,5,171*,-78,100,170*,7.1*,219*,143*,133*
CCOCC(=O)Nc1c(C(=O)Nc2ccc3c(c2)OCCO3)oc2ccccc12,7,155*,-60,100,129,1.4,160*,142*,103
COc1ccc(-c2cc(C(=O)Nc3ccccc3)on2)cc1,-10,179*,-89,112,-6,1.8,156*,128,110
CC(=O)c1cccc(NC(=O)C(=O)c2cn(CC(=O)N3CCCCC3)c3ccccc23)c1,4,109,-10,101,-1,0.8,.,.,.
COc1ccc2cc(/C=N/NC(=O)CN(c3ccccc3C)S(=O)(=O)c3ccccc3)c(Cl)nc2c1,1,107,-7,98,1,1.1,.,.,.
O=C(Oc1ccccc1N1C(=O)C2CC=CCC2C1=O)c1ccc(Br)cc1 (centres undefined),-7,91,10,101,-4,1.4,.,.,.
Nc1ccc(Nc2nc(-c3cccs3)cs2)cc1,9,160*,-66,94,311*,1.7,168*,142*,102
CC(=O)c1sc(NC(=O)c2ccccc2F)nc1-c1ccccc1,17,154*,-54,90,141*,3.1,171*,126,104
O=C(Nc1ncc(Cc2ccccc2)s1)c1cccs1,13,154*,-59,92,194*,8.4*,276*,142*,122*
N/C(=N\OC(=O)c1ccccc1Cl)c1ccc(Cl)cc1,-18,155*,-57,126,58,3.7*,193*,123,159*
CC(Sc1ccc2c(c1)OCCO2)C(=O)Nc1ccc(N2CCOCC2)cc1 (centres undefined),7,105,-5,96,12,1.2,.,.,.
COc1ccccc1NC(=S)N/N=C/c1ccc(O)cc1,37,159*,-67,71,124,4*,209*,131,94
S=C(Nc1ccccn1)c1ccccn1,17,153*,-58,88,71,20*,178*,124,112*
COC(=O)C1CSC(C(=O)OC)N1C(=O)CN1CCN(c2ccc(OC)cc2)CC1 (centres undefined),10,101,-2,98,-8,0.99,.,.,.
COc1ccc(-c2n(Cc3ccccc3)c3ccccc3[n+]2Cc2ccccc2)cc1,22,92,7,86,13,0.58,.,.,.
CC(C)Oc1cccc(C(=O)C2CCCN(S(=O)(=O)C(C)C)C2)c1 (centres undefined),6,99,-1,101,11,1.1,.,.,.
Cc1cccc(Nc2nc(-c3cccs3)cs2)n1,-22,179*,-76,121,208*,11*,261*,147*,144*
O=C(Nc1ccc(CN2CCOCC2)cc1)c1cccc(-c2cc3ccccc3oc2=O)c1,15,111,-13,93,3,0.52,.,.,.
CCn1cc(C(=O)OCC(=O)Nc2ccc(C(C)C)cc2)c(=O)c2ccc(C)nc21,8,105,-6,97,-26,1.2,.,.,.
CC(C)(C)c1ccc(S(=O)(=O)NCC(=O)Nc2ccc(-c3nc4ccccc4s3)cc2)cc1,-4,112,-13,111,18,1.7,.,.,.
Fc1cccc2sc(Nc3nc4cc5c(cc4s3)OCCO5)nc12,8,170*,-78,93,162*,1.7,249*,108,132*
CCN1CCCC1CNCC(O)COc1ccc(C(C)(C)C)cc1C (centres undefined),16,95,4,94,4,1,.,.,.
O=C1c2ccccc2C(=O)N1CCc1c[nH]c2ccccc12,9,158*,-65,98,101,4.6*,177*,129,99
COc1ccc(N(/N=C2\Sc3ccccc3C2=O)C(C)=O)cc1,6,151*,-55,100,172*,4.8*,191*,123,110

# Assay outcomes from PubChem.
